# According to ChEMBL document CHEMBL4376870, “Structure-Activity Relationship in Pyrazolo[4,3-c]pyridines, First Inhibitors of PEX14-PEX5 Protein-Protein Interaction with Trypanocidal Activity” (J Med Chem, 2020):
# Tests used:
# [1] = test system: Trypanosoma brucei brucei; experiment: Antitrypanosomal activity against bloodstream form of Trypanosoma brucei brucei Lister 427 after 66 hrs by Resazurin dye-based fluorescence assay; type: functional, organism-based; settings: Lister 427, 66 h
# [2] = test system: HepG2; experiment: Cytotoxicity against human HepG2 cells assessed as reduction in cell viability measured after 66 hrs by resazurin dye based fluorescence assay; settings: HepG2, 66 h
# [3] = Inhibition of biotinylated PEX5-derived ALSENWAQEFLA binding to Trypanosoma cruzi N-terminal His-tagged PEX14 (21 to 84 residues) expressed in Escherichia coli BL21 by Alphascreen assay
# Summary of the method: (§1)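 His-tagged PEX14 (21-84) at 3 nM with 10 nM biotinylated peptide in PBS containing 5 mg/mL BSA and 0.01% Tween-80; 5 µg/mL streptavidin donor and nickel chelate acceptor beads; 5% DMSO held constant.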
# [4] = Selectivity index, ratio of EC50 for human HepG2 cells to EC50 for antitrypanosomal activity against bloodstream form of Trypanosoma brucei brucei Lister 427
# [5] = target: Peroxisomal membrane protein PEX14 (Homo sapiens, UniProt O75381); experiment: Inhibition of biotinylated PEX5-derived ALSENWAQEFLA binding to human N-terminal His-tagged PEX14 (21 to 84 residues) expressed in Escherichia coli BL21 by Alphascreen assay; summary of the method: as §1
# Sequence of Peroxisomal membrane protein PEX14 (O75381 whole entry, change not shown, the tested form may be a part): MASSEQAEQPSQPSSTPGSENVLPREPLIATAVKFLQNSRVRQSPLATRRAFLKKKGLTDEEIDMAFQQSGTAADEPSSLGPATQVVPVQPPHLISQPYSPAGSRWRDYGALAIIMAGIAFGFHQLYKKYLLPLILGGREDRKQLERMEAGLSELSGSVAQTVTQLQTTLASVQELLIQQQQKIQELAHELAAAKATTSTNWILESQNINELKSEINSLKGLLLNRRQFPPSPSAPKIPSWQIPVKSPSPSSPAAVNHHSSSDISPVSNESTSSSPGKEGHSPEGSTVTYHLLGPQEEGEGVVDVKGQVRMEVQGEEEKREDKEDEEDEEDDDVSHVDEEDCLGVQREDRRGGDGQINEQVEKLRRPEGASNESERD
# [6] = Inhibition of biotinylated PEX5-derived ALSENWAQEFLA binding to Trypanosoma brucei N-terminal His-tagged PEX14 (21 to 84 residues) expressed in Escherichia coli BL21 by Alphascreen assay; summary of the method: as §1
SMILES,EC50 [1],EC50 [2],EC50 [3],selectivity ratio [4],EC50 [5],EC50 [6]
COc1ccc(CN2CCc3nn4c(c3C2)CN(Cc2cccc3ccccc23)C4=O)c2ccccc12,5.61 µM,> 50 µM,448 µM,> 8.9,> 1000 µM,103 µM
COc1ccc(CN2CCc3c(c(C(=O)NCc4cccc5ccccc45)nn3CCN3CCOCC3)C2)c2ccccc12,3.58 µM,42 µM,162 µM,11.7,166 µM,88.1 µM
COc1ccc(CN2CCc3nn4c(c3C2)C(=O)N(Cc2cccc3ccccc23)CC4)c2ccccc12,6.42 µM,> 50 µM,463 µM,> 7.8,> 1000 µM,49.2 µM
